Measurements from ChEMBL document CHEMBL3865820, “Bioactive Dibenzo-α-pyrone Derivatives from the Endophytic Fungus Rhizopycnis vagum Nitaf22” (J Nat Prod, 2016).
≈ marks a conversion by molar mass, not a printed value.

Columns and labels:
[1] = test system: Xanthomonas euvesicatoria; assay: Antibacterial activity against Xanthomonas vesicatoria ATCC 11633 by broth dilution colorimetric assay; format: functional
Method in brief: (§1)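 Modified broth dilution colorimetric assay in 96-well plates, run against a plant- and human-pathogen panel. Both MIC and median inhibitory concentration (IC50) were determined. Streptomycin sulfate served as the positive control.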

[2] = Antibacterial activity against Ralstonia solanacearum ATCC 11696 by broth dilution colorimetric assay; format: functional, Ralstonia solanacearum K60-1
Method in brief: (§2)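 Modified broth dilution colorimetric assay in 96-well plates, reporting both minimum inhibitory concentration (MIC) and median inhibitory concentration (IC50). Streptomycin sulfate served as positive control.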

[3] = test system: Pseudomonas amygdali pv. lachrymans; assay: Antibacterial activity against Pseudomonas lachrymans ATCC 11921 by broth dilution colorimetric assay; format: functional; method in brief: as §1
[4] = test system: Agrobacterium tumefaciens; assay: Antibacterial activity against Agrobacterium tumefaciens ATCC 11158 by broth dilution colorimetric assay; format: functional; method in brief: as §1
[5] = test system: Bacillus subtilis; assay: Antibacterial activity against Bacillus subtilis ATCC 11562 by broth dilution colorimetric assay; format: functional; method in brief: as §1
[6] = test system: Staphylococcus haemolyticus; assay: Antibacterial activity against Staphylococcus haemolyticus ATCC 29970 by broth dilution colorimetric assay; format: functional; method in brief: as §1
[7] = Cytotoxicity against human A2780 cells by MTT assay; format: functional, cell-based
Method in brief: (§3)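 Microculture tetrazolium (MTT) assay on a panel of human carcinoma cell lines: colon HCT-116, hepatocellular HepG2, gastric BGC-823, NSCLC NCI-H1650, ovarian A2780, melanoma A375, lung adenocarcinoma A549, breast MCF-7 and pancreatic Capan2. IC50 values are reported in μM.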

[8] = test system: Pyricularia oryzae; assay: Antifungal activity against Magnaporthe oryzae assessed as inhibition of spore germination after 8 hrs by microscopic analysis; format: functional
Method in brief: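 Spores taken from 7-day-old M. oryzae cultures (2 × 10^6 spores per mL). Compound in 10% aqueous ethanol was mixed 1:1 with the spore suspension on a concave slide and kept in a dark moist chamber at 25 °C for 8 h. Germination was counted by microscope. Inhibition % = [(Gc − Gt)/Gc] × 100 against 10% ethanol control, with triplicates. IC50 was obtained by linear regression; carbendazim served as positive control.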

[9] = Cytotoxicity against human HepG2 cells by MTT assay; format: functional, cell-based; method in brief: as §3
[10] = Cytotoxicity against human NCI-H1650 cells by MTT assay; format: functional, cell-based; method in brief: as §3
[11] = Cytotoxicity against human BGC823 cells by MTT assay; format: functional, cell-based; details: BGC-823; method in brief: as §3
[12] = Cytotoxicity against human HCT116 cells by MTT assay; format: functional, cell-based; details: HCT-116; method in brief: as §3
[13] = Cytotoxicity against human T47D cells; format: functional, cell-based
[14] = Cytotoxicity against human MDA-MB-231 cells; format: functional, cell-based
[15] = Cytotoxicity against human MRC5 cells; format: toxicity, cell-based
[16] = Cytotoxicity against human A549 cells; format: functional, cell-based
[17] = Cytotoxicity against human HuCCa1 cells; format: functional, cell-based; details: HuCC-A1
[18] = Cytotoxicity against human HeLa cells; format: functional, cell-based
[19] = Cytotoxicity against human MOLT3 cells; format: functional, cell-based; details: MOLT-3
[20] = Cytotoxicity against human HepG2 cells; format: functional, cell-based
[21] = test system: Pseudomonas amygdali pv. lachrymans; assay: Antibacterial activity against Pseudomonas lachrymans ATCC 11921 after 24 hrs by MTT based broth dilution colorimetric assay; format: functional; details: ATCC 11921, 24 h; method in brief: as §2
[22] = test system: Agrobacterium tumefaciens; assay: Antibacterial activity against Agrobacterium tumefaciens ATCC 11158 after 24 hrs by MTT based broth dilution colorimetric assay; format: functional; details: ATCC 11158, 24 h
[23] = Cytotoxicity against human A375 cells by MTT assay; format: functional, cell-based; details: A-375; method in brief: as §3
[24] = Cytotoxicity against human A549 cells by MTT assay; format: functional, cell-based; method in brief: as §3
[25] = Cytotoxicity against human MCF7 cells by MTT assay; format: functional, cell-based; method in brief: as §3
[26] = test system: Bacillus subtilis; assay: Antibacterial activity against Bacillus subtilis ATCC 11562 after 24 hrs by MTT based broth dilution colorimetric assay; format: functional; details: ATCC 11562, 24 h
[27] = test system: Xanthomonas euvesicatoria; assay: Antibacterial activity against Xanthomonas vesicatoria ATCC 11633 after 24 hrs by MTT based broth dilution colorimetric assay; format: functional; details: ATCC 11633, 24 h; method in brief: as §2
[28] = Cytotoxicity against human Capan2 cells by MTT assay; format: functional, cell-based; details: Capan-2; method in brief: as §3

Compound | MIC [1] | MIC [2] | MIC [3] | MIC [4] | MIC [5] | MIC [6] | IC50 [7] | IC50 [8] | IC50 [9] | IC50 [10] | IC50 [11] | IC50 [12] | IC50 [5] | further results
COC1=C(N)[C@](C)(O)c2c(oc(=O)c3c(O)cc(OC)cc23)C1=O | > 200 µg/mL | > 200 µg/mL | > 200 µg/mL | > 200 µg/mL | > 200 µg/mL | > 200 µg/mL | – | – | – | – | – | – | – | –
COc1cc(O)c2c(=O)oc3c(O)c(OC)cc(C)c3c2c1 | > 200 µg/mL | > 200 µg/mL | > 200 µg/mL | > 200 µg/mL | > 200 µg/mL | > 200 µg/mL | > 10 µM | > 200 µg/mL | > 10 µM | > 10 µM | > 10 µM | > 10 µM | – | –
COC1=C(Cl)[C@](C)(O)c2c(oc(=O)c3c(O)cc(OC)cc23)C1=O | > 200 µg/mL | > 200 µg/mL | > 200 µg/mL | > 200 µg/mL | 50 µg/mL (≈ 142 µM) | > 200 µg/mL | 3.6 µM | 12 µg/mL (≈ 34 µM) | 5.9 µM | 3.2 µM | 7.8 µM | 4.2 µM | 21.6 µg/mL (≈ 61.2 µM) | IC50 [13]: 1.1 to 12.6 µM; IC50 [14]: 1.1 to 12.6 µM; IC50 [15]: 1.1 to 12.6 µM; IC50 [16]: 1.1 to 12.6 µM; IC50 [17]: 1.1 to 12.6 µM; IC50 [18]: 1.1 to 12.6 µM; IC50 [19]: 1.1 to 12.6 µM; IC50 [20]: 1.1 to 12.6 µM
COc1cc(O)c2c(=O)oc3cc(O)cc(C)c3c2c1 | – | – | – | – | – | – | – | – | – | – | – | > 50 µM | – | IC50 [21]: 16.7 to 34.3 µg/mL (≈ 61.3 to 126 µM); IC50 [22]: 16.7 to 34.3 µg/mL (≈ 61.3 to 126 µM); IC50 [23]: > 50 µM; IC50 [24]: 70.4 µM; IC50 [25]: > 50 µM; IC50 [26]: 16.7 to 34.3 µg/mL (≈ 61.3 to 126 µM); IC50 [27]: 16.7 to 34.3 µg/mL (≈ 61.3 to 126 µM); IC50 [28]: > 50 µM
Cc1cc(O)cc2oc(=O)c3c(O)cc(O)cc3c12 [ALTERNARIOL] | 25 µg/mL (≈ 96.8 µM) | 25 µg/mL (≈ 96.8 µM) | 25 µg/mL (≈ 96.8 µM) | 50 µg/mL (≈ 194 µM) | 50 µg/mL (≈ 194 µM) | 50 µg/mL (≈ 194 µM) | > 10 µM | > 200 µg/mL | > 10 µM | > 10 µM | > 10 µM | > 10 µM | 7 µg/mL (≈ 27.1 µM) | IC50 [1]: 4.9 µg/mL (≈ 19 µM); IC50 [2]: 5.5 µg/mL (≈ 21.3 µM); IC50 [3]: 3.5 µg/mL (≈ 13.6 µM); IC50 [4]: 11.4 µg/mL (≈ 44.1 µM); IC50 [6]: 7.9 µg/mL (≈ 30.6 µM)
COC(=O)Nc1nc2ccccc2[nH]1 [CARBENDAZIM] | – | – | – | – | – | – | – | 6.9 µg/mL (≈ 36.1 µM) | – | – | – | – | – | –
CC(=O)O[C@H]1C(=O)[C@@]2(C)[C@H]([C@H](OC(=O)c3ccccc3)[C@]3(O)C[C@H](OC(=O)[C@H](O)[C@@H](NC(=O)c4ccccc4)c4ccccc4)C(C)=C1C3(C)C)[C@]1(OC(C)=O)CO[C@@H]1C[C@@H]2O [PACLITAXEL] | – | – | – | – | – | – | 0.038 µM | – | 0.012 µM | 0.068 µM | 0.0033 µM | 0.0009 to 0.004 µM | – | IC50 [23]: 0.022 µM; IC50 [24]: 0.023 µM; IC50 [25]: 0.0006 µM; IC50 [28]: 0.017 µM
CN[C@@H]1[C@H](O[C@H]2[C@H](O[C@H]3[C@H](O)[C@@H](O)[C@H](N=C(N)N)[C@@H](O)[C@@H]3N=C(N)N)O[C@@H](C)[C@]2(O)C=O)O[C@@H](CO)[C@H](O)[C@H]1O.CN[C@@H]1[C@H](O[C@H]2[C@H](O[C@H]3[C@H](O)[C@@H](O)[C@H](N=C(N)N)[C@@H](O)[C@@H]3N=C(N)N)O[C@@H](C)[C@]2(O)C=O)O[C@@H](CO)[C@H](O)[C@H]1O.O=S(=O)(O)O.O=S(=O)(O)O.O=S(=O)(O)O [STREPTOMYCIN SULFATE] | 10 µg/mL | 5 µg/mL | 7.5 µg/mL | 5 µg/mL | 5 µg/mL | 5 µg/mL | – | – | – | – | – | – | 1.4 µg/mL | IC50 [1]: 2.6 µg/mL; IC50 [2]: 1.2 µg/mL; IC50 [3]: 2.3 µg/mL; IC50 [4]: 1.4 µg/mL; IC50 [6]: 1.4 µg/mL
